High-throughput results: PubChem, several laboratories
Neddylation inh: blocks human cullin neddylation; P61081+Q13564; TR-FRET cullin neddylation, biochemical; inhibition, % at 25 µM; 360,000 tested, 0.58% active; in the data active means inhibition above about 36%
SR-BI DiI inh: inhibitors of mouse SR-BI mediated HDL lipid uptake; Q61009; ldlA[mSR-BI] CHO cells, DiI-HDL uptake fluorescence, 3 h; inhibition, % at 12.5 µM; 320,000 tested, 0.96% active;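 active means mean replicate inhibition of at least 70% and a set share of replicates each scoring 70 or more; inconclusive means meets just one of the two criteria; inactive means fails both criteria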
SR-BI uptake up: enhances SR-BI lipid uptake from DiI-HDL; CHO ldlA[mSR-BI] cells, DiI-HDL uptake fluorescence, 3 h; 100 = double the neutral-control signal; AID 504775; activation, % at 12.5 µM; 320,000 tested, 0.096% active;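 active means mean replicate activation of at least 60% and every replicate at or above 60%; inconclusive means mean or all-replicate condition met, but not both; inactive means mean below 60% and not all replicates reaching 60%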
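Material – SR-BI-overexpressing, LDLR-lacking CHO cells · Medium – BSA-supplemented, HEPES-buffered Ham's F12, pH 7.4 · Doses – single concentration · Times – compound with DiI-HDL co-incubation, 3 h at 37 °C · Measured by – bottom-read fluorescence, 550/595 nm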
UBC13 inh: blocks human UBC13 polyubiquitin chain formation | 330,000 tested, 0.47% active | inhibition, % at 20 µM | TR-FRET | AID 485273; in the data active means inhibition above about 45%, passing the limit was not always enough; inconclusive means no clear call, values can overlap the other calls
Target sequence (P61088 whole entry, looked up): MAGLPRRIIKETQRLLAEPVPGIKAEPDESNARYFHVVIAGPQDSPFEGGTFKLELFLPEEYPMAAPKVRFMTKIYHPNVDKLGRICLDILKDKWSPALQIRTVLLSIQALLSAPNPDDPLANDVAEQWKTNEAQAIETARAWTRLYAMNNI
Casp3 UBC13 ctr: caspase-3 inhibition (UBC13 counter-screen); shares compounds with UBC13 inh; Recombinant caspase-3, Caspase-Glo 3/7 luminescence, 60 min; inhibition, % at 20 µM; 1,400 tested, 4% active; AID 488856;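 active means mean inhibition across replicates above about 26%, limit read from the data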
Target sequence (P42574 whole entry, looked up): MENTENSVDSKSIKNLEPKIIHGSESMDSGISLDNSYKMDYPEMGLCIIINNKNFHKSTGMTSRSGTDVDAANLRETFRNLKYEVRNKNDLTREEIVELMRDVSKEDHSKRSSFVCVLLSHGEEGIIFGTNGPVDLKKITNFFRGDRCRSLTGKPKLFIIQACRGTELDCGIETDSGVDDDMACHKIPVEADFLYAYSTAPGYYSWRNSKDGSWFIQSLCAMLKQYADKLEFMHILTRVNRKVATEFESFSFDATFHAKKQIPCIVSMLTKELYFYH
UBC13 confirm: confirmation of human UBC13 polyubiquitin inhibitors | shares compounds with UBC13 inh | UBC13 polyubiquitination, TR-FRET, biochemical | inhibition, % at 10 µM | 1,400 tested, 68% active; in the data active means inhibition above about 45%; inconclusive means no clear call, values can overlap the other calls
Large screens that a line does not name were inactive (follow-up assays come after a bar, where shown); ! = not confirmed by another sample. This is a sample that favours compounds with a hit; in the whole collection about 1.9% have one here.

Cc1ccc(-n2c(C)cc(C3N=C(N)Nc4nc5ccccc5n43)c2C)c(C)c1 (stereo not given)	none
CCCCNc1c(-c2ccc(OC)c(SC3CCCCC3)c2)nc2ccc(Cl)cn12	none (not shown: Neddylation inh)
Oc1ccc(C[C@@H]2CNCCN2CCCCC2CCCCC2)cc1	UBC13 inh 59 | Casp3 UBC13 ctr inactive | UBC13 confirm 48
Cc1cccc(NC(=O)NNC(=O)c2ccc3ccccc3c2O)c1	none (not shown: Neddylation inh)
O=C1C2C3C=CC(C4CC34)C2C(=O)N1CCCCN1CCN(c2ccc(F)cc2)CC1 (stereo not given)	UBC13 inh 54 | Casp3 UBC13 ctr inactive | UBC13 confirm inactive
CCCCN(C)C(=O)c1sc(=O)n(CC(=O)c2ccccc2OC)c1C	none (no result: SR-BI DiI inh, SR-BI uptake up, UBC13 inh)
CN(C)CCCN(C(=O)c1ccc(S(=O)(=O)N2CCCCC2)cc1)c1nc2cc3c(cc2s1)OCO3	UBC13 inh 55 | Casp3 UBC13 ctr inactive | UBC13 confirm 90
CC(C)CC(C(=O)NC(C)(C)C)N(Cc1ccccc1Cl)C(=O)c1snc(C(N)=O)c1N (stereo not given)	UBC13 inh 71 | Casp3 UBC13 ctr inactive | UBC13 confirm 93
Cc1ccc(OCCN2CCC2(C)C(=O)NCc2ccc(C(F)(F)F)cc2)cc1 (stereo not given)	none (no result: SR-BI DiI inh, SR-BI uptake up, UBC13 inh)
COCCOC(=O)c1[nH]c2c(c1C)C(=O)CC(c1cccs1)C2 (stereo not given)	none (no result: SR-BI DiI inh, SR-BI uptake up, UBC13 inh)
CN(C(=O)C1Cc2c(-c3ccc(Cl)cc3)ccnc2O1)c1ccccc1 (stereo not given)	none (no result: SR-BI DiI inh, SR-BI uptake up, UBC13 inh)
O=C(CCN1C(=O)c2cccc3cccc(c23)C1=O)NC1CCS(=O)(=O)C1 (stereo not given)	none
CC[C@H](CO)Nc1nc(Nc2cccc(Cl)c2)c2ncn(C(C)C)c2n1	UBC13 inh 77 | Casp3 UBC13 ctr inactive | UBC13 confirm 67
CCOC(=O)c1sc(NC(=O)c2c(CC)noc2C)nc1C	none
COc1ccc(C(CNC(=O)c2ccc(-c3ccccc3Cl)o2)N2CCCC2)cc1 (stereo not given)	none (no result: SR-BI DiI inh, SR-BI uptake up, UBC13 inh)
C=CCn1c(=S)[nH]c2cc(C(=O)Nc3ccc(F)cc3)ccc2c1=O	none
CCN1C(=O)[C@H]2[C@@H](c3ccc(-c4ccc(OC)cc4)c(OC)c3)N[C@@](CC(C)C)(C(=O)OC)[C@H]2C1=O	none
CCCCn1c(=O)[nH]c(=O)c2c1nc(-c1ccc(C#N)cc1)n2C1CCCC1	UBC13 inh 78.5 (not shown: Neddylation inh) | Casp3 UBC13 ctr inactive | UBC13 confirm 68.0
COc1cccc(/C=N/n2c(-c3cc(C)[nH]n3)n[nH]c2=S)c1	none
COc1ccc(CC(=O)N/N=C(\C)c2cccs2)cc1	none
Cc1cc(Nc2ccccc2)nc(NCc2ccccc2)n1	UBC13 inh 46 | Casp3 UBC13 ctr inactive | UBC13 confirm 50
COC(=O)C1=C(C)N(Cc2ccccc2)C(=NCc2cccc(Cl)c2)N[C@H]1c1cccc(F)c1	UBC13 inh 72.0 | Casp3 UBC13 ctr inactive | UBC13 confirm 86.4
CC(C)(c1ccccc1)c1ccc(OCC(O)CNC2CCN(Cc3ccccc3)CC2)cc1 (stereo not given)	UBC13 inh 63 | Casp3 UBC13 ctr inactive | UBC13 confirm 70
COc1ccc(C(CNC(=O)c2ccc(-c3nc4ccccc4s3)o2)N2CCCC2)cc1 (stereo not given)	UBC13 inh 61 | Casp3 UBC13 ctr inactive | UBC13 confirm 53
CSc1ccc2c(c1)C(N1CCN(C)CC1)Cc1ccccc1S2 (stereo not given)	UBC13 inh 52! | Casp3 UBC13 ctr inactive | UBC13 confirm inactive
CCCCCCCNC(=O)C1(CC2CC(c3cccc(Br)c3)=NO2)CCN(C(=O)C2(C)CC2)CC1 (stereo not given)	none
CCCCN(CC)CCNC(=O)c1nn(-c2ccc(OC)cc2)c(=O)c2c1c1ccccc1n2C	none
CCOc1ccccc1NC(=O)C1CCN(C(=O)C2CC(=O)N(c3ccc(C)cc3)C2)CC1 (stereo not given)	none (no result: SR-BI DiI inh, SR-BI uptake up)
CC(=O)Nc1ccc(NC(=O)c2nc(S(=O)(=O)Cc3ccccc3)ncc2Cl)cc1	UBC13 inh 47.4 | Casp3 UBC13 ctr inactive | UBC13 confirm 45.2
Cn1c(=O)n(CCc2ccccc2)c(=O)c2c1ncn2Cc1ccccc1	none
O=C(Nc1ccc(C(=O)NCCCN2CCCCC2)cc1)C1=CSCCO1	none
C#CCOCCOCCOCCNc1nc(N2CCN(C(=O)CCCCCCCCCCNC(=O)[C@H](CCCCN)n3cc(CCCC(=O)O)nn3)CC2)nc(N2CCN(C(=O)CCCCCCCCCCNC(=O)[C@@H]([C@H](C)O)n3cc(C)nn3)CC2)n1	UBC13 inh 54 | Casp3 UBC13 ctr inactive | UBC13 confirm inactive
CN(Cc1ccccc1)C(=O)COC(=O)c1cc(-c2ccc(Cl)s2)nc2ccccc12	UBC13 inh 51.3 | Casp3 UBC13 ctr inactive | UBC13 confirm inconclusive
c1ccc(CNc2nc(NCc3ccccc3)c3ccccc3n2)cc1	UBC13 inh 75.1 | Casp3 UBC13 ctr inactive | UBC13 confirm 91.7
Cc1nc2sccn2c(=O)c1CCN1CCC(=C(c2ccc(F)cc2)c2ccc(F)cc2)CC1	UBC13 inh 45 | Casp3 UBC13 ctr inactive | UBC13 confirm inactive
Cc1cccc(NC(=O)c2cc(-c3ccc(C)s3)nc3ccccc23)n1	UBC13 inh 47.1 (not shown: Neddylation inh) | Casp3 UBC13 ctr inactive | UBC13 confirm inactive
Cn1c(=O)c2c(ncn2Cc2ccc(Cl)c(Cl)c2)n(C)c1=O	UBC13 inh 85.2 | Casp3 UBC13 ctr inactive | UBC13 confirm 88.0
CCN(CC(=O)Nc1c(F)cccc1F)C(=O)CCOc1ccccc1	UBC13 inh 55 | Casp3 UBC13 ctr inactive | UBC13 confirm inactive
